Compound activity: PubChem BioAssay, Johns Hopkins Ion Channel Center
TRPC4 inh = inhibitors of mouse TRPC4 channel, primary screen, Fluo4 calcium, HEK293 TRPC4beta/mu-opioid cells; Short transient receptor potential channel 4 (Mus musculus), Q9QUQ5; DAMGO-evoked Fluo4 calcium flux; stronger effect = lower value; B-score at 10 µM; 0.39% of 300,000 active;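 active = B-score over 3 SD under the library average, no early fluorescence shift, positive overall ratio signal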
Target sequence (Q9QUQ5 whole entry, looked up): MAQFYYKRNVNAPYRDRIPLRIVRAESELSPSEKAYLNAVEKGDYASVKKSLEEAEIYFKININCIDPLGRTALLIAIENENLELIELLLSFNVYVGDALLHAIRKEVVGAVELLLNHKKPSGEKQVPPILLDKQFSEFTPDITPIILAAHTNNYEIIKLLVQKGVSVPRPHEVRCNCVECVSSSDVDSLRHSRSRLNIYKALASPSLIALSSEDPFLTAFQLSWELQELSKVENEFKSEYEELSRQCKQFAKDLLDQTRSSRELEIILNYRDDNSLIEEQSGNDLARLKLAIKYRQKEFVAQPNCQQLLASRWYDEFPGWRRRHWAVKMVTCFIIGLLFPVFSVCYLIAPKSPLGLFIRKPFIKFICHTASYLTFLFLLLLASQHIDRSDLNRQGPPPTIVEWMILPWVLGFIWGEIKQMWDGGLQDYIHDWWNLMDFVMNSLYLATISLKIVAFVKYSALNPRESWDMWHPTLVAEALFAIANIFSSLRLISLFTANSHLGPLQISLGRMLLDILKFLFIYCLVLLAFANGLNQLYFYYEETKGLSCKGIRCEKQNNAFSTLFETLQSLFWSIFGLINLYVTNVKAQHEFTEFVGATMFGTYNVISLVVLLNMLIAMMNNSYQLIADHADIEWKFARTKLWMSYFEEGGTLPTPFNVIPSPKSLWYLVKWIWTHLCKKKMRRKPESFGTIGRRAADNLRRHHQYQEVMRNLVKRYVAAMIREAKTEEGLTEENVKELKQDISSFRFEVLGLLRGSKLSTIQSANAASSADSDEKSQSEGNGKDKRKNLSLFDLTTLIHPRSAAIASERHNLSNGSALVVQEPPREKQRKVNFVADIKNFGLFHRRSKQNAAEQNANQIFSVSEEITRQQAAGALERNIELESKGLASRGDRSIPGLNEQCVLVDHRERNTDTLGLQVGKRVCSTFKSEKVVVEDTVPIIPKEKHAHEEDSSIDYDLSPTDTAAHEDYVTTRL
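Assay system: HEK293 cells with stable TRPC4beta plus mu-opioid receptor expression; Probe or stimulus: DAMGO in two steps, submaximal then maximal; Dosing: single-point compound dosing; Measured by: Fluo4 calcium-dye fluorescence, kinetic read; Read-out basis: B score from integrated Fluo4 fluorescence ratio.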
TRPC6 inhibitor = mouse TRPC6 channel inhibitors, primary screen, cell-based, HEK293, membrane potential dye | Short transient receptor potential channel 6 (Mus musculus), Q61143 | ACh-evoked depolarization; stronger effect = lower value | B-score at 10 µM | 1.1% of 310,000 active | AID 2553, 2010;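 active = B-score under library mean minus 3 SD, initial fluorescence not abnormally high, positive integrated signal ratio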;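 note: B-score derived from integrated fluorescence ratio over the kinetic read; more negative B-score means stronger inhibition of depolarization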
TRPC4 act = activators of mouse TRPC4 channel, primary screen, Fluo4 calcium, HEK293 TRPC4beta/mu-opioid cells. 0.49% of 310,000 active. B-score at 10 µM. Fluo4 calcium fluorescence; stronger effect = higher value. Short transient receptor potential channel 4 (Mus musculus), Q9QUQ5;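 active = B-score above 5 SD of library B-scores, and initial fluorescence ratio not above library mean plus 5 SD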;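 note: positive B-score marks a calcium rise read as TRPC4 activation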
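Technique: kinetic Fluo4 calcium fluorescence; Test system: TRPC4beta and mu-opioid receptor HEK293 stable cells; Measure: B-scored integrated calcium fluorescence ratio; Benchmarks: low control buffer alone, high control maximal DAMGO; Schedule: 45 min room-temperature Fluo4 loading, 110 s read.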
TRPC4 potent = positive allosteric modulators of TRPC4, primary screen, cell-based, mouse TRPC4beta, HEK293 mu-opioid, Fluo-4 calcium | AID 2227, 2009 | B-score at 10 µM | DAMGO EC20, Fluo-4 Ca2+ flux; stronger effect = higher value | Short transient receptor potential channel 4 (Mus musculus), Q9QUQ5 | 0.42% of 310,000 active;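 active = B-score of calcium response area above 5 SD of library B-scores, with initial fluorescence ratio within 5 SD of library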;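 note: B-score of integrated fluorescence ratio over time as area under calcium response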
TRPC6 act = mouse TRPC6 channel activators, primary screen, cell-based, HEK293, membrane potential dye; Short transient receptor potential channel 6 (Mus musculus), Q61143; B-score at 10 µM; 0.13% of 310,000 active; HEK293-TRPC6 membrane potential dye fluorescence; stronger effect = higher value;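 active = B-score of the integrated fluorescence ratio above library mean plus 3 SD, and starting fluorescence ratio within library mean plus 5 SD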;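 note: higher score means more depolarization so channel activation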
TRPC4 spec 2 = mouse TRPC4 off-target activity of TRPC6 inhibitors, second screen. 42% of 920 active. inhibition, % at 10 µM. HEK293 TRPC4/MOR, membrane potential dye fluorescence; channel activated by saturating DAMGO dose. shares compounds with TRPC6 inhibitor;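 active = compounds whose fluorescence signal differed from control wells by over 3 SD, either direction, in both duplicate plates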
TRPC4 spec = mouse TRPC4 modulation by TRPC6 hits, confirmation, selectivity assay for TRPC6 inhibitor project, cell-based, HEK293 TRPC4/mu-opioid, membrane potential dye; shares compounds with TRPC6 inhibitor; membrane potential fluorescence; activity change, negative = inhibition, % at 10 µM; 61% of 920 active; AID 2777, 2010;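 active = rise or fall in signal beyond 3 SD of buffer-only wells in both replicate plates, either sign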;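 note: integrated kinetic ratio of fluorescence range over baseline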
HEK293 MPD ctr 2-1 = nonspecific membrane potential effects, parental HEK293, confirmation, counter-screen for TRPC6 inhibitor project, cell-based, second counter screen; shares compounds with TRPC6 inhibitor; parental HEK293 membrane potential dye fluorescence; maximal acetylcholine challenge after compound addition; signal change vs control, % at 10 µM; 31% of 920 active;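 active = membrane potential signal moving either way by over 3 SD of the maximum-effect control, in both duplicate plates, meaning non-specific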
HEK293 MPD ctr-1 = membrane potential modulation in parental HEK293, confirmation, counter-screen for TRPC6 inhibitor project, cell-based | shares compounds with TRPC6 inhibitor | parental HEK293 membrane potential dye fluorescence | AID 2780, 2010 | 60% of 920 active | membrane potential signal change, % at 10 µM;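 active = membrane potential signal shifting up or down by more than 3 SD of buffer-only wells, on both duplicate plates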
HEK293 MPD ctr-2 = parental HEK293 membrane potential modulation, confirmation, counter-screen for TRPC6 modulator project, cell-based | shares compounds with TRPC6 inhibitor | membrane potential dye fluorescence | membrane potential signal change, % at 10 µM | 51% of 2,400 active;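 active = membrane potential signal moves up or down beyond 5 SD from buffer-only wells, on both duplicate plates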
HEK293 MPD ctr 2-2 = second check of TRPC6 modulator effects in parental HEK293 cells; membrane potential dye fluorescence; after compound, maximal acetylcholine stimulation; shares compounds with TRPC6 inhibitor; AID 488926; 14% of 2,400 active; inhibition, % at 10 µM;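 active = membrane potential signal drops by more than 5 SD from the mean control signal, in both duplicate plates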;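 note: plate controls were acetylcholine ECmax control wells for no effect and buffer only wells for full effect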
TRPC4/MOR mod = TRPC4 modulation by TRPC6 hit compounds, confirmation, selectivity assay for TRPC6 modulator project, cell-based, HEK293 TRPC4/mu-opioid, membrane potential dye, mouse; AID 488927, 2010; membrane potential fluorescence; shares compounds with TRPC6 inhibitor; percent change from control (negative = decrease, positive = increase), % at 10 µM; 69% of 2,400 active;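 active = membrane potential signal moved up or down beyond 5 SD of buffer control wells, in both duplicate plates, actives on both sides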;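 note: plate controls were assay buffer wells for no effect and DAMGO maximal-effect wells for full effect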
TRPC4 ctr inh 2 = second selectivity test of TRPC6 modulators against mouse TRPC4. shares compounds with TRPC6 inhibitor. HEK293 TRPC4/mu-opioid, membrane potential dye fluorescence; stimulated with maximal-effect DAMGO. inhibition, % at 10 µM. 55% of 2,400 active;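 active = drop in membrane potential signal beyond 5 SD of the control wells in both duplicate plates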;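 note: TRPC4 counter screen for TRPC6 hits run under conditions tuned for TRPC6 not TRPC4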
TRPC6 inh conf = mouse TRPC6 channel inhibitors, confirmation, HEK293 cells, membrane potential dye, duplicate; inhibition, % at 10 µM; 43% of 3,300 active; shares compounds with TRPC6 inhibitor; ACh-evoked depolarization; AID 488960, 2010;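 active = fluorescence ratio falls more than 5 SD below the full-stimulation control mean, in both duplicate runs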;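 note: integrated fluorescence ratio of peak minus minimum over baseline after agonist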
TRPC6 act confirm = mouse TRPC6 channel activators, confirmation, HEK293 cells, membrane potential dye, duplicate; shares compounds with TRPC6 inhibitor; HEK293-TRPC6 membrane potential dye fluorescence, FDSS; activation, % at 10 µM; 11% of 2,800 active; AID 488961, 2010;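 active = ratio signal rise beyond 5 SD above unstimulated control wells' mean, seen in both duplicate runs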;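 note: plate controls were buffer EC0 wells for no effect and acetylcholine ECmax response for full effect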
Starred values were filed as active, the others as inactive; i = inactive; x = no result given. Hits are enriched below; roughly 2.3% of the tested compounds scored in any of these assays.

SMILES | TRPC4 inh | TRPC6 inhibitor | TRPC4 act | TRPC4 potent | TRPC6 act | HEK293 MPD ctr-2 | HEK293 MPD ctr 2-2 | TRPC4/MOR mod | TRPC4 ctr inh 2 | TRPC6 inh conf | TRPC6 act confirm | others
O=C1c2ccccc2C(=O)N1CCc1nc(-c2ccccn2)no1 | i | i | i | i | i | x | x | x | x | x | x
COc1ccc(C)cc1Nc1n[n+](-c2ccccc2)c(-c2ccc(SC)cc2)s1 | i | i | i | i | i | x | x | x | x | x | x
Cc1ccc2nc3c(cc(C(=O)NCCc4ccccc4)c(=N)n3CCN3CCOCC3)c(=O)n2c1 | i | i | i | i | i | x | x | x | x | x | x
COc1cc(OC)c2c(-c3ccccc3)cc(=O)oc2c1C(CCN1CCN(c2ccccc2)CC1)c1ccc(N(C)C)cc1 (centres undefined) | i | i | i | i | i | x | x | x | x | x | x
CSc1cccc(NC(=S)N2CCC(N(C)C3CCCCCC3)CC2)c1 | i | -7.82* | i | i | i | x | x | x | x | i | i | TRPC4 spec 2=58.5%*;TRPC4 spec=i;HEK293 MPD ctr 2-1=i;HEK293 MPD ctr-1=0.9%*
COCC(C)N1CC(O)=C(c2nc(-c3ccc(Cl)cc3)cs2)C1=N (centres undefined) | i | i | i | i | i | x | x | x | x | x | x
CSc1ccc(S(=O)(=O)NCCCOC(C)C)cc1 | i | i | i | i | i | x | x | x | x | x | x
O=C1CSC2(C(=O)N3CCCc4cccc2c43)N1c1cccc(C(F)(F)F)c1 (centres undefined) | i | i | i | i | i | x | x | x | x | x | x
O=C(C1CCN(S(=O)(=O)c2ccc(-n3cnnn3)cc2)CC1)N1CCCCC1 | i | i | i | i | i | x | x | x | x | x | x
CC1CN(c2oc(-c3ccccc3Cl)nc2C#N)CC(C)O1 (centres undefined) | i | i | i | i | i | x | x | x | x | x | x
CCN(CC)CC#CC(O)(c1ccccc1)c1ccccc1 | i | -13.7* | i | i | i | x | x | x | x | 80.2%* | i | TRPC4 spec 2=i;TRPC4 spec=1.8%*;HEK293 MPD ctr 2-1=-31.0%*;HEK293 MPD ctr-1=5.0%*
O=C(Nc1cccc2ccccc12)/C(=C/c1ccc([N+](=O)[O-])cc1)NC(=O)c1ccccc1 | i | -6.03* | i | i | i | i | i | i | 71.0%* | 58.5%* | i
CC1=NN(C(N)=S)C(=O)C1N=Nc1ccc(C)c(Br)c1 (centres undefined) | i | i | i | i | i | x | x | x | x | x | x
CN1CCN(c2nc(-c3cccc([N+](=O)[O-])c3)nc3ccccc23)CC1 | i | -6.13* | i | i | i | -206.5%* | i | -43.0%* | 63.0%* | 54.0%* | i
c1ccc(Cn2c(CNc3nc4ccccc4n3CCN3CCCCC3)nc3ccccc32)cc1 | i | -6.65* | i | i | i | x | x | x | x | i | i | TRPC4 spec 2=59.0%*;TRPC4 spec=11.1%*;HEK293 MPD ctr 2-1=284.5%*;HEK293 MPD ctr-1=6.9%*
CC(C)(C)N(Cc1ccccc1)C(=O)c1ccc(Cl)cc1[N+](=O)[O-] | i | -6.48* | i | i | i | i | i | i | i | i | i
CCN(CC)CC#CCC(O)(c1ccccc1)C1CCCC1 (centres undefined) | i | -6.45* | i | i | i | 156.5%* | 99.5%* | 29.5%* | i | 75.0%* | x
O=C(CC1SC(N2CCCC2)=NC1=O)Nc1ccc(C(=O)N2CCN(c3cccc(Cl)c3)CC2)cc1 (centres undefined) | i | i | i | i | i | x | x | x | x | x | x
CC1CCCCN1S(=O)(=O)c1csc(C(N)=O)c1 (centres undefined) | i | i | i | i | i | x | x | x | x | x | x
CC(C)c1ccc(CN(C)CC(O)c2ccccc2)cc1 (centres undefined) | i | i | i | i | i | x | x | x | x | x | x
